Activity calls are given as the source filed them. No cut-off for these calls is given here.
What was measured:
HUVEC [1] = assay: Effect on MAP1B gene expression in serum-starved HUVEC after 6 hrs by microarray analysis relative to control; format: functional, Homo sapiens
How it was run: (§1)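 Serum-starved confluent HUVEC (pooled from 3–5 donors, passage ≤4) were treated with 2 μM compound or vehicle in 2.5% FBS for 6 h or 24 h, and total RNA was isolated. Hybridization was on Illumina Human-HT12. Data were processed with bgAdjust, vst and rsn normalization. Changes versus DMSO were called by moderated paired t-test at p < 0.05 and |log2 fold change| > 0.5.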

HUVEC [2] = assay: Effect on CKS1B gene expression in serum-starved HUVEC after 24 hrs by microarray analysis relative to control; format: functional, Homo sapiens
How it was run: (§2)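 Serum-starved confluent HUVEC treated with 2 μM compound or DMSO in 2.5% FBS for 6 h or 24 h; RNA hybridized to Illumina Human-HT12 arrays. Data background-corrected, vst-transformed and rsn-normalized. Differential probes called by moderated paired t-test (limma) at p < 0.05 and log2 fold change >|0.5| vs DMSO.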

HUVEC [3] = assay: Effect on ZWINT gene expression in serum-starved HUVEC after 24 hrs by microarray analysis relative to control; format: functional, Homo sapiens
How it was run: (§3)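 Confluent serum-starved HUVEC (primary, pooled from 3–5 donors, passage ≤4) treated with 2 μM compound or DMSO vehicle in 2.5% FBS for 6 h or 24 h. Total RNA hybridized to Illumina Human-HT12 arrays, background-corrected, vst-transformed and rsn-normalized. Differential expression versus DMSO by moderated paired t-test (p < 0.05, |log2 fold change| > 0.5).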

HUVEC [4] = assay: Effect on FILIP1L gene expression in serum-starved HUVEC after 6 hrs by microarray analysis relative to control; format: functional, Homo sapiens
How it was run: (§4)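 Confluent, serum-starved HUVEC (pooled from 3–5 donors, passage ≤4) treated with 2 μM compound or vehicle with 2.5% FBS for 6 h or 24 h. Total RNA hybridized to Illumina Human-HT12 arrays. Data were background-corrected, vst-transformed and rsn-normalized. Hits called by moderated paired t-test versus DMSO-treated cells, p < 0.05 and log2 fold change >|0.5|.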

HUVEC [5] = assay: Effect on MBNL2 gene expression in serum-starved HUVEC after 6 hrs by microarray analysis relative to control; format: functional, Homo sapiens; how it was run: as §1
HUVEC [6] = assay: Effect on PNISR gene expression in serum-starved HUVEC after 24 hrs by microarray analysis relative to control; format: functional, Homo sapiens; how it was run: as §1
HUVEC [7] = assay: Effect on RHOB gene expression in serum-starved HUVEC after 6 hrs by microarray analysis relative to control; format: functional, Homo sapiens
HUVEC [8] = assay: Effect on SIVA1 gene expression in serum-starved HUVEC after 6 hrs by microarray analysis relative to control; format: functional, Homo sapiens
HUVEC [9] = assay: Effect on MMP1 gene expression in serum-starved HUVEC after 6 hrs by microarray analysis relative to control; format: functional, Homo sapiens; how it was run: as §1
HUVEC [10] = assay: Effect on RNA18S5 gene expression in serum-starved HUVEC after 24 hrs by microarray analysis relative to control; format: functional, Homo sapiens
HUVEC [11] = assay: Effect on SND1-IT1 gene expression in serum-starved HUVEC after 24 hrs by microarray analysis relative to control; format: functional, Homo sapiens
HUVEC [12] = assay: Effect on ACACA gene expression in serum-starved HUVEC after 6 hrs by microarray analysis relative to control; format: functional, Homo sapiens; how it was run: as §2
HUVEC [13] = assay: Effect on ANKRD1 gene expression in serum-starved HUVEC after 6 hrs by microarray analysis relative to control; format: functional, Homo sapiens; how it was run: as §3
HUVEC [14] = assay: Effect on ASAP1 gene expression in serum-starved HUVEC after 6 hrs by microarray analysis relative to control; format: functional, Homo sapiens; how it was run: as §3
HUVEC [15] = assay: Effect on ATP1B1 gene expression in serum-starved HUVEC after 6 hrs by microarray analysis relative to control; format: functional, Homo sapiens; how it was run: as §2
HUVEC [16] = assay: Effect on CD14 gene expression in serum-starved HUVEC after 6 hrs by microarray analysis relative to control; format: functional, Homo sapiens; how it was run: as §3
HUVEC [17] = assay: Effect on CD68 gene expression in serum-starved HUVEC after 6 hrs by microarray analysis relative to control; format: functional, Homo sapiens; how it was run: as §2
HUVEC [18] = assay: Effect on CDC25C gene expression in serum-starved HUVEC after 6 hrs by microarray analysis relative to control; format: functional, Homo sapiens; how it was run: as §3
HUVEC [19] = assay: Effect on CDKN3 gene expression in serum-starved HUVEC after 6 hrs by microarray analysis relative to control; format: functional, Homo sapiens; how it was run: as §2
HUVEC [20] = assay: Effect on CTHRC1 gene expression in serum-starved HUVEC after 6 hrs by microarray analysis relative to control; format: functional, Homo sapiens; how it was run: as §4
HUVEC [21] = assay: Effect on CYP26B1 gene expression in serum-starved HUVEC after 6 hrs by microarray analysis relative to control; format: functional, Homo sapiens; how it was run: as §4
HUVEC [22] = assay: Effect on FAM212A gene expression in serum-starved HUVEC after 6 hrs by microarray analysis relative to control; format: functional, Homo sapiens; how it was run: as §3
HUVEC [23] = assay: Effect on GLIPR1 gene expression in serum-starved HUVEC after 6 hrs by microarray analysis relative to control; format: functional, Homo sapiens; how it was run: as §4
HUVEC [24] = assay: Effect on KIF11 gene expression in serum-starved HUVEC after 6 hrs by microarray analysis relative to control; format: functional, Homo sapiens; how it was run: as §4
HUVEC [25] = assay: Effect on LPIN1 gene expression in serum-starved HUVEC after 6 hrs by microarray analysis relative to control; format: functional, Homo sapiens
HUVEC [26] = assay: Effect on MTSS1 gene expression in serum-starved HUVEC after 6 hrs by microarray analysis relative to control; format: functional, Homo sapiens
HUVEC [27] = assay: Effect on MYLIP gene expression in serum-starved HUVEC after 6 hrs by microarray analysis relative to control; format: functional, Homo sapiens
HUVEC [28] = assay: Effect on RNU1-1 gene expression in serum-starved HUVEC after 6 hrs by microarray analysis relative to control; format: functional, Homo sapiens
HUVEC [29] = assay: Effect on TM7SF2 gene expression in serum-starved HUVEC after 6 hrs by microarray analysis relative to control; format: functional, Homo sapiens
HUVEC [30] = assay: Effect on VCAM1 gene expression in serum-starved HUVEC after 6 hrs by microarray analysis relative to control; format: functional, Homo sapiens
HUVEC [31] = assay: Effect on ACAT2 gene expression in serum-starved HUVEC after 24 hrs by microarray analysis relative to control; format: functional, Homo sapiens; how it was run: as §2
HUVEC [32] = assay: Effect on AURKA gene expression in serum-starved HUVEC after 24 hrs by microarray analysis relative to control; format: functional, Homo sapiens; how it was run: as §3
HUVEC [33] = assay: Effect on DKK1 gene expression in serum-starved HUVEC after 24 hrs by microarray analysis relative to control; format: functional, Homo sapiens; how it was run: as §3
HUVEC [34] = assay: Effect on LIPG gene expression in serum-starved HUVEC after 24 hrs by microarray analysis relative to control; format: functional, Homo sapiens
HUVEC [35] = assay: Effect on LPIN1 gene expression in serum-starved HUVEC after 24 hrs by microarray analysis relative to control; format: functional, Homo sapiens
HUVEC [36] = assay: Effect on NSDHL gene expression in serum-starved HUVEC after 24 hrs by microarray analysis relative to control; format: functional, Homo sapiens
HUVEC [37] = assay: Effect on RNU4ATAC gene expression in serum-starved HUVEC after 24 hrs by microarray analysis relative to control; format: functional, Homo sapiens
HUVEC [38] = assay: Effect on TMEM154 gene expression in serum-starved HUVEC after 24 hrs by microarray analysis relative to control; format: functional, Homo sapiens
HUVEC [39] = assay: Effect on TUBB2B gene expression in serum-starved HUVEC after 24 hrs by microarray analysis relative to control; format: functional, Homo sapiens
[40] = Upregulation of SQLE gene expression in serum-starved HUVEC at 2 uM after 24 hrs by qRT-PCR analysis; format: functional, cell-based; conditions: Homo sapiens

COc1ccc(Cn2nc(-c3ccccc3)c3cc(Cl)nc(N4CCNCC4)c32)cc1
fold change (FC) (HUVEC [1]): 0.5859
log2FC (HUVEC [2]): -0.5699
log2FC (HUVEC [3]): -0.5572
log2FC (HUVEC [4]): 0.5185
log2FC (HUVEC [5]): 0.2488
log2FC (HUVEC [6]): 0.0521
log2FC (HUVEC [7]): -0.225
log2FC (HUVEC [8]): -0.2087

COc1ccc(Cn2nc(-c3ccccc3)c3cc(Nc4ccc(N5CCN(C)CC5)cc4)nc(N4CCNCC4)c32)cc1
log2FC (HUVEC [9]): -0.1422
log2FC (HUVEC [10]): 0.5309
log2FC (HUVEC [11]): 0.603

COc1ccc(Cn2nc(-c3ccccc3)c3cc(Nc4ccc(N5CCN(C)CC5)cc4)nc(N4CCN(C)CC4)c32)cc1
fold change (FC) (HUVEC [12]): 0.1305
fold change (FC) (HUVEC [13]): -0.5735
fold change (FC) (HUVEC [14]): 0.6103
fold change (FC) (HUVEC [15]): 0.237
fold change (FC) (HUVEC [16]): 1.7643
fold change (FC) (HUVEC [17]): 0.5187
fold change (FC) (HUVEC [18]): -0.0013
log2FC (HUVEC [19]): -0.0153
log2FC (HUVEC [20]): -0.0221
log2FC (HUVEC [21]): -0.3941
fold change (FC) (HUVEC [22]): 0.129
fold change (FC) (HUVEC [23]): 0.1533
fold change (FC) (HUVEC [24]): 0.073
fold change (FC) (HUVEC [25]): 0.2925
fold change (FC) (HUVEC [26]): 0.2099
fold change (FC) (HUVEC [27]): -0.5593
fold change (FC) (HUVEC [28]): -0.6255
log2FC (HUVEC [29]): 0.343
log2FC (HUVEC [30]): 0.1271
log2FC (HUVEC [31]): 1.8135
fold change (FC) (HUVEC [32]): -0.6725
fold change (FC) (HUVEC [33]): -0.6899
log2FC (HUVEC [34]): 1.1948
log2FC (HUVEC [35]): 0.8618
log2FC (HUVEC [36]): 1.1565
log2FC (HUVEC [37]): -0.0618
log2FC (HUVEC [38]): 0.8028
log2FC (HUVEC [39]): 0.8576
Activity [40]: Active

From ChEMBL document CHEMBL3856209, “Novel pyrazolopyridine derivatives as potential angiogenesis inhibitors: Synthesis, biological evaluation and transcriptome-based mechanistic analysis” (Eur J Med Chem, 2016)
